ChEMBL document CHEMBL1208690, “A novel aryl-hydrazide from the marine lichen Lichina pygmaea: isolation, synthesis of derivatives, and cytotoxicity assays” (Bioorg Med Chem Lett, 2010)

Experiments:
A-375 [1] = experiment: Cytotoxicity activity against human A375 cells after 24 hrs by NRU assay; assay type: functional, cell-based; conditions: A-375, 24 h
In short: (§1)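 Neutral red uptake assay. A375 cells were seeded at 12×10³ and B16 at 10×10³ cells/well, then incubated 24 h at 37 °C in humidified 5% CO₂. Cells were exposed to compound dilutions in RPMI for 24 or 48 h. Dye was extracted with ethanol/acetic acid/water (50:1:49) and A540 read. IC50 was taken graphically from concentration-effect curves.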

A-375 [2] = experiment: Cytotoxicity activity against human A375 cells at 50 uM after 24 hrs by NRU assay; assay type: functional; conditions: A-375, 24 h; in short: as §1
A-375 [3] = experiment: Cytotoxicity activity against human A375 cells after 48 hrs by NRU assay; assay type: functional, cell-based; conditions: A-375, 48 h; in short: as §1
A-375 [4] = experiment: Cytotoxicity activity against human A375 cells at 50 uM after 48 hrs by NRU assay; assay type: functional; conditions: A-375, 48 h; in short: as §1
B16 [5] = experiment: Cytotoxicity activity against mouse B16 cells after 24 hrs by NRU assay; assay type: functional, cell-based; conditions: B16, 24 h; in short: as §1
B16 [6] = experiment: Cytotoxicity activity against mouse B16 cells at 50 uM after 24 hrs by NRU assay; assay type: functional; conditions: B16, 24 h; in short: as §1
B16 [7] = experiment: Cytotoxicity activity against mouse B16 cells after 48 hrs by NRU assay; assay type: functional, cell-based; conditions: B16, 48 h; in short: as §1
B16 [8] = experiment: Cytotoxicity activity against mouse B16 cells at 50 uM after 48 hrs by NRU assay; assay type: functional; conditions: B16, 48 h; in short: as §1

Row | Structure (SMILES) | IC50 (A-375 [1]) | inhibition at 50 µM (A-375 [2]) | IC50 (A-375 [3]) | inhibition at 50 µM (A-375 [4]) | IC50 (B16 [5]) | inhibition at 50 µM (B16 [6]) | IC50 (B16 [7]) | inhibition at 50 µM (B16 [8])
1 | N[C@@H](CCC(=O)NNc1cccc(O)c1)C(=O)O | > 50 µM | 8% | > 50 µM | 14% | 12 µM | 100% | 12 µM | 100%
2 | O=C(CC[C@H](NC(=O)OCc1ccccc1)C(=O)OCc1ccccc1)NNc1ccccc1OCc1ccccc1 | 29 µM | 77% | 30 µM | 69% | 21 µM | 96% | 15 µM | 100%
3 | O=C(CC[C@H](NC(=O)OCc1ccccc1)C(=O)OCc1ccccc1)NNc1cccc(OCc2ccccc2)c1 | 28 µM | 80% | 29 µM | 73% | 8 µM | 100% | 14.5 µM | 100%
4 | O=C(CC[C@H](NC(=O)OCc1ccccc1)C(=O)OCc1ccccc1)NNc1ccc(OCc2ccccc2)cc1 | > 50 µM | 4% | > 50 µM | 19% | 5 µM | 100% | 0.6 µM | 100%
5 | COc1cc([C@@H]2c3cc4c(cc3[C@@H](O[C@@H]3O[C@@H]5CO[C@@H](C)O[C@H]5[C@H](O)[C@H]3O)[C@H]3COC(=O)[C@H]23)OCO4)cc(OC)c1O [ETOPOSIDE] | 19 µM | 100% | 12 µM | 100% | 9 µM | 100% | 0.13 µM | 100%
6 | COC1=C(NC(CO)CO)C[C@@](O)(CO)CC1=O [MYCOSPORINE SERINOL] | > 50 µM | 11% | > 50 µM | 20% | > 50 µM | 34% | 27 µM | 85%
7 | N[C@@H](CCC(=O)NNc1ccc(O)cc1)C(=O)O [XANTHODERMINE] | > 50 µM | 12% | > 50 µM | 31% | 1.6 µM | 100% | 0.7 µM | 100%
